What all share (assay type): functional
The subject of assay [1] is Bacillus subtilis. The assay can be described thus: Antibacterial activity against Bacillus subtilis ATCC 6633 after 18 hrs by microdilution assay. The conditions noted are these: ATCC 6633, 18 h. An outline of the steps:
(§1)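 Broth microdilution in Mueller Hinton broth, inoculum 5 × 10^5–10^6 cfu/mL final, compounds dissolved in DMSO (at most 1% in the solution), 37 °C for 18 h aerobically. Blank controls received DMSO alone; magnolol served as positive control.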

In assay [2] the test system is Micrococcus luteus. The assay can be described thus: Antibacterial activity against Micrococcus luteus ATCC 9341 after 18 hrs by microdilution assay. The conditions noted are these: ATCC 9341, 18 h. Summed up: as §1
For orientation: Dilution methods test growth across graded concentrations, often in twofold steps.

The test system of assay [3] is Alcaligenes faecalis. The assay can be described thus: Antibacterial activity against Alcaligenes faecalis ATCC 8750 after 18 hrs by microdilution assay. The conditions noted are these: ATCC 8750, 18 h. Summed up: as §1
Assay [4] deals with Bacillus cereus. In words: Antibacterial activity against Bacillus cereus clinical isolate after 18 hrs by microdilution assay. Summed up:
as §1

For assay [5], the system named is Serratia marcescens. The assay can be described thus: Antibacterial activity against Serratia marcescens ATCC 25419 after 18 hrs by microdilution assay. As to conditions: ATCC 25419, 18 h. Summed up:
as §1

In assay [6] the test system is Shigella flexneri. The assay can be described thus: Antibacterial activity against Shigella flexneri ATCC 12022 after 18 hrs by microdilution assay. The conditions noted are these: ATCC 12022, 18 h. Summed up: as §1
Assay [7] deals with Staphylococcus aureus. The assay can be described thus: Antibacterial activity against Micrococcus pyogenes clinical isolate after 18 hrs by microdilution assay. An outline of the steps:
as §1

Assay [8] relates to Pseudomonas aeruginosa. The assay can be described thus: Antibacterial activity against Pseudomonas aeruginosa ATCC 14502 after 18 hrs by microdilution assay. As to conditions: ATCC 14502, 18 h. An outline of the steps:
as §1

The test system of assay [9] is Staphylococcus aureus. The assay can be described thus: Antibacterial activity against Staphylococcus aureus ATCC 25923 after 18 hrs by microdilution assay. As to conditions: ATCC 25923, 18 h. Summed up:
as §1

Assay [10] relates to Escherichia coli. The assay can be described thus: Antibacterial activity against Escherichia coli ATCC 25922 after 18 hrs by microdilution assay. The conditions noted are these: ATCC 25922, 18 h. An outline of the steps:
as §1

The subject of assay [11] is Staphylococcus epidermidis. In words: Antibacterial activity against Staphylococcus epidermidis ATCC 12228 after 18 hrs by microdilution assay. The conditions noted are these: ATCC 12228, 18 h. Summed up: as §1

Values after ≈ are worked out from the molar mass of the structure shown. Bounds are passed on as bounds.

With `C=C(C)[C@@H]1CC=C(C)[C@H](CC[C@H]2C(=C)CC[C@@H](C(C)(C)O)[C@]2(C)CCC(=O)OCC)[C@@]1(C)CCC(=O)O`, the MIC (commonly the lowest concentration that inhibits growth of the organism) was 12.5 µg/mL (≈ 24.2 µM) in assay [1]; greater than 50 µg/mL in [2]; greater than 50 µg/mL in [3]; 3.12 µg/mL (≈ 6.04 µM) in assay [4]; greater than 50 µg/mL in [5]; greater than 50 µg/mL in [6]. Besides, the MIC in assay [7] is 50 µg/mL (≈ 96.8 µM); in assay [8], greater than 50 µg/mL; in assay [9], greater than 50 µg/mL; in [10], greater than 50 µg/mL; in assay [11], 12.5 µg/mL (≈ 24.2 µM).
Turning to `C=C(C)[C@@H]1CCC(=C)[C@H](CC[C@H]2C(C)=CC[C@@H](C(=C)C)[C@]2(C)CCC(=O)O)[C@@]1(C)CCC(=O)OCC`, the MIC in assay [1] is 12.5 µg/mL (≈ 25.1 µM); in assay [2], greater than 50 µg/mL; in assay [3], greater than 50 µg/mL; in [4] it was 3.12 µg/mL (≈ 6.26 µM); in assay [5], greater than 50 µg/mL; in [6] it was greater than 50 µg/mL. For the same compound, the minimum inhibitory concentration (MIC) in [7] was 12.5 µg/mL (≈ 25.1 µM); in assay [8] it was greater than 50 µg/mL; in assay [9] it was 50 µg/mL (≈ 100 µM); in assay [10] it was greater than 50 µg/mL; in [11], 12.5 µg/mL (≈ 25.1 µM).
Take `C=C(C)[C@@H]1CC=C(C)[C@H](CC[C@H]2C(=C)CC[C@H]3C(C)(C)[C@@H](O)CC[C@]23C)[C@@]1(C)CCC(=O)OCC` [ETHYL LANSIOLATE]: the minimum inhibitory concentration (MIC) was 3.12 µg/mL (≈ 6.44 µM) in assay [1]; 6.25 µg/mL (≈ 12.9 µM) in assay [2]; greater than 50 µg/mL in [3]; 3.12 µg/mL (≈ 6.44 µM) in assay [4]; greater than 50 µg/mL in assay [5]; greater than 50 µg/mL in assay [6]. Besides, the minimum inhibitory concentration (MIC) is 3.12 µg/mL (≈ 6.44 µM) in assay [7]; greater than 50 µg/mL in assay [8]; 6.25 µg/mL (≈ 12.9 µM) in assay [9]; greater than 50 µg/mL in assay [10]; 12.5 µg/mL (≈ 25.8 µM) in assay [11].
As for `C=C(C)[C@@H]1CC=C(C)[C@H](CC[C@H]2C(=C)CC[C@@H](C(C)(C)O)[C@]2(C)CCC(=O)OC)[C@@]1(C)CCC(=O)O` [LAMESTICUMIN A], the minimal inhibitory concentration (MIC) in [1] is 3.12 µg/mL (≈ 6.21 µM); in assay [2], 6.25 µg/mL (≈ 12.4 µM); in [3], greater than 50 µg/mL; in [4] it was 3.12 µg/mL (≈ 6.21 µM); in assay [5] it was greater than 50 µg/mL; in assay [6] it was greater than 50 µg/mL. The MIC was 3.12 µg/mL (≈ 6.21 µM) in assay [7]; greater than 50 µg/mL in [8]; 6.25 µg/mL (≈ 12.4 µM) in [9]; greater than 50 µg/mL in [10]; 12.5 µg/mL (≈ 24.9 µM) in assay [11].
In the case of `C=C1CC[C@H]2C(C)(C)[C@@H](O)CC[C@]2(C)[C@H]1CC[C@H]1C(C)=CC[C@@H](C(C)(C)O)[C@]1(C)CCC(=O)OC` [LAMESTICUMIN B], the MIC in assay [1] is 3.12 µg/mL (≈ 6.38 µM); in assay [2], 3.12 µg/mL (≈ 6.38 µM); in assay [3], greater than 50 µg/mL; in assay [4], 3.12 µg/mL (≈ 6.38 µM); in [5], greater than 50 µg/mL; in assay [6], greater than 50 µg/mL. Moreover, the minimal inhibitory concentration (MIC) is 3.12 µg/mL (≈ 6.38 µM) in [7]; greater than 50 µg/mL in assay [8]; 6.25 µg/mL (≈ 12.8 µM) in assay [9]; greater than 50 µg/mL in assay [10]; 12.5 µg/mL (≈ 25.6 µM) in assay [11].
Turning to `C=C1CC[C@H]2C(C)(C)[C@@H](O)CC[C@]2(C)[C@H]1CCC1=C(C)C(=O)C[C@H]2C(C)(C)C(=O)CC[C@]12C` [LAMESTICUMIN C], the minimal inhibitory concentration (MIC) in assay [1] was 3.12 µg/mL (≈ 6.86 µM); in assay [2], 6.25 µg/mL (≈ 13.7 µM); in [3], greater than 50 µg/mL; in assay [4] it was 3.12 µg/mL (≈ 6.86 µM); in [5], greater than 50 µg/mL; in assay [6], greater than 50 µg/mL. The MIC in assay [7] is 3.12 µg/mL (≈ 6.86 µM); in [8] it was greater than 50 µg/mL; in assay [9], 6.25 µg/mL (≈ 13.7 µM); in assay [10], greater than 50 µg/mL; in assay [11], 12.5 µg/mL (≈ 27.5 µM).
For `C=C1CC[C@H]2C(C)(C)C(=O)CC[C@]2(C)[C@H]1CCC1=C(C)[C@H](O)C[C@H]2C(C)(C)C(=O)CC[C@]12C` [LAMESTICUMIN D], the minimum inhibitory concentration (MIC) was 6.25 µg/mL (≈ 13.7 µM) in [1]; greater than 50 µg/mL in assay [2]; greater than 50 µg/mL in assay [3]; 3.12 µg/mL (≈ 6.86 µM) in [4]; greater than 50 µg/mL in [5]; greater than 50 µg/mL in [6]. For the same compound, the MIC in assay [7], in assay [8], in assay [9], in [10] and in assay [11] was greater than 50 µg/mL throughout.
As to `C=C1CC[C@H]2C(C)(C)C(=O)CC[C@]2(C)[C@H]1CCC1=C(C)[C@H](O)C[C@@H](C(=C)C)[C@]1(C)CCC(=O)OC` [LAMESTICUMIN E], the minimum inhibitory concentration (MIC) in assay [1] is 12.5 µg/mL (≈ 25.8 µM); in [2] it was greater than 50 µg/mL; in assay [3] it was greater than 50 µg/mL; in assay [4], 3.12 µg/mL (≈ 6.44 µM); in assay [5], greater than 50 µg/mL; in assay [6], greater than 50 µg/mL. Moreover, the MIC was 6.25 µg/mL (≈ 12.9 µM) in [7]; greater than 50 µg/mL in assay [8]; greater than 50 µg/mL in assay [9]; greater than 50 µg/mL in assay [10]; greater than 50 µg/mL in [11].
`CC1=CC[C@H]2C(C)(C)C(=O)CC[C@]2(C)[C@H]1CC/C=C(\C)CC/C=C(\C)CC[C@@H](O)C(C)(C)O` [LAMESTICUMIN F]: the MIC was 12.5 µg/mL (≈ 27.2 µM) in [1]; greater than 50 µg/mL in assay [2]; greater than 50 µg/mL in assay [3]; 3.12 µg/mL (≈ 6.8 µM) in assay [4]; greater than 50 µg/mL in assay [5]; greater than 50 µg/mL in [6]. The minimum inhibitory concentration (MIC) in assay [7], in assay [8], in assay [9], in [10] and in assay [11] was greater than 50 µg/mL throughout.
In the case of `C=CCc1ccc(O)c(-c2cc(CC=C)ccc2O)c1` [MAGNOLOL], the MIC is 12.5 µg/mL (≈ 46.9 µM) in assay [1]; 12.5 µg/mL (≈ 46.9 µM) in assay [2]; greater than 50 µg/mL in [3]; 12.5 µg/mL (≈ 46.9 µM) in assay [4]; greater than 50 µg/mL in assay [5]; greater than 50 µg/mL in assay [6]. In addition, the MIC in assay [7] was 25 µg/mL (≈ 93.9 µM); in assay [8], greater than 50 µg/mL; in assay [9], 25 µg/mL (≈ 93.9 µM); in [10], greater than 50 µg/mL; in [11], 12.5 µg/mL (≈ 46.9 µM).
